Where a SMILES comes first, the peptide text is derived from it. [ ]: non-standard residue; d: D form. The star is where a group is joined. Phe(4-NO2) = N[C@@H](Cc1ccc([N+](=O)[O-])cc1)C(=O)O; Chlorambucil = O=C(CCCc1ccc(N(CCCl)CCCl)cc1)*; Phe(4-NH2) = Nc1ccc(C[C@H](N)C(=O)O)cc1
Tests used:
Type in all cases: functional
Homo sapiens = species: Homo sapiens; experiment: Compound was evaluated for its ability to inhibit fibrin polymerization.; design: concentration or dose not given beside the values; conditions: dose or concentration not given here
How it was run: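 Fibrin monomer from human fibrinogen (8.3 mg protein/mL solution) diluted into phosphate buffer (80 mM, pH 6.3) containing peptide; reaggregation followed at 350 nm. Optional preincubation: peptide in 1 M NaBr/0.05 M NaOAc pH 5.3 with monomer, 15 min, room temperature, before buffer addition. Molar activity from linear dose-response slope versus reference tetrapeptide, averaged values.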

[1] = target: Prothrombin (Homo sapiens) (UniProt P00734); experiment: Compound was evaluated for its ability to inhibit thrombin catalyzed amidolysis.; design: concentration or dose not given beside the values; conditions: concentration not given here
How it was run: (§1)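 Thrombin (0.5 unit) at 37 °C with 0.25 mL of 1 mM Tos-Gly-Pro-Arg-p-nitroanilide, 0.25 mL saline containing 2 mg/mL peptide, and 1.5 mL saline. Chromophore read at 405 nm. Where indicated, peptide and thrombin were preincubated 15 min at 4 °C before substrate addition.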

[2] = Compound was evaluated for its ability to inhibit the thrombin-initiated clotting time of citreated human plasma.; design: concentration or dose not given beside the values
How it was run: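 Bovine thrombin in saline, dosed to give a 20 s clot, added to 200 µL citrated human plasma plus 100 µL saline containing peptide at 37 °C. Time to first clot recorded. Chlorambucil peptides came from DMSO stock diluted in saline; optional 15 min, 4 °C preincubation with plasma or thrombin. Molar activity from dose-response slope versus reference, with molarity from amino acid analysis.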

[3] = Relative potency was determined
[4] = target: Prothrombin (Homo sapiens) (UniProt P00734); experiment: Compound was evaluated for its ability to inhibit thrombin catalyzed amidolysis; conditions: concentration not given here; how it was run: as §1

Row | inhibition [1] | inhibition [4] | Compound | inhibition (Homo sapiens) | Inhibition [2] | Relative potency [3]
1 | 0% |  | NCC(=O)N1CCC[C@H]1C(=O)N[C@@H](CCCN=C(N)N)C(=O)N[C@@H](Cc1ccc([N+](=O)[O-])cc1)C(=O)O (stereo in doubt; 9) [listing 1 of 2 here] | 0% |  | 
2 | 0% |  | NCC(=O)N1CCC[C@H]1C(=O)N[C@@H](CCCN=C(N)N)C(=O)N[C@@H](Cc1ccc(N)cc1)C(=O)O (H-GPR[Phe(4-NH2)]-OH) | 22% | 5% | 0.22
3 | 0% |  | NCC(=O)N1CCC[C@H]1C(=O)N[C@@H](CCCN=C(N)N)C(=O)N[C@@H](Cc1ccc([N+](=O)[O-])cc1)C(=O)O (stereo in doubt; 19) [listing 1 of 2 here] |  |  | 
4 | 0% |  | NCC(=O)N1CCC[C@H]1C(=O)N[C@@H](CCCN=C(N)N)C(=O)N1CCC[C@H]1C(=O)N[C@@H](Cc1ccc([N+](=O)[O-])cc1)C(=O)O (stereo in doubt; 20) |  |  | 
5 | 0% |  | NCC(=O)N1CCC[C@H]1C(=O)N[C@@H](CCCN=C(N)N)C(=O)N1CCC[C@H]1C(=O)N[C@@H](Cc1ccc([N+](=O)[O-])cc1)C(=O)O (stereo in doubt; 10) [listing 1 of 2 here] | 88% |  | 0.83
6 | 0% |  | NCC(=O)N1CCC[C@H]1C(=O)N[C@@H](CCCN=C(N)N)C(=O)N1CCC[C@H]1C(=O)N[C@@H](Cc1ccc(N)cc1)C(=O)O (H-GPRP[Phe(4-NH2)]-OH) | 105% | 81% | 
7 |  | 0% | NCC(=O)N1CCC[C@H]1C(=O)N[C@@H](CCCN=C(N)N)C(=O)N1CCC[C@H]1C(=O)O | 100% | 100% | 

Second part, the compound before the results:

Row | Compound | inhibition [1] | inhibition [4] | inhibition (Homo sapiens) | Inhibition [2] | Relative potency [3]
8 | NCC(=O)N1CCC[C@H]1C(=O)N[C@@H](CCCN=C(N)N)C(=O)N[C@@H](Cc1ccc([N+](=O)[O-])cc1)C(=O)O (stereo in doubt; 19) [listing 2 of 2 here] |  |  |  | 14% | 
9 | NCC(=O)N[C@@H](Cc1ccc([N+](=O)[O-])cc1)C(=O)N[C@@H](CCCN=C(N)N)C(=O)N1CCC[C@H]1C(=O)O (H-G[Phe(4-NO2)]RP-OH) | 0% |  |  | 10% | 
10 | N=C(N)NCCC[C@H](NC(=O)[C@@H]1CCCN1C(=O)CCCc1ccc(N(CCCl)CCCl)cc1)C(=O)N1CCC[C@H]1C(=O)O |  |  |  | 0% | 
11 | NCC(=O)N1CCC[C@H]1C(=O)N[C@@H](Cc1ccc([N+](=O)[O-])cc1)C(=O)N1CCC[C@H]1C(=O)O (H-GP[Phe(4-NO2)]P-OH) | 0% |  |  | 0% | 
12 | N=C(N)NCCC[C@H](NC(=O)CCCc1ccc(N(CCCl)CCCl)cc1)C(=O)N1CCC[C@H]1C(=O)O |  |  |  | 0% | 
13 | NCC(=O)N1CCC[C@H]1C(=O)N[C@@H](CCCN=C(N)N)C(=O)N1CCC[C@H]1C(=O)N[C@@H](Cc1ccc([N+](=O)[O-])cc1)C(=O)O (stereo in doubt; 10) [listing 2 of 2 here] |  |  |  | 73% | 
14 | N=C(N)NCCC[C@H](NC(=O)[C@@H]1CCCN1C(=O)CNC(=O)CCCc1ccc(N(CCCl)CCCl)cc1)C(=O)N1CCC[C@H]1C(=O)O (Chlorambucil-GPRP-OH) |  |  |  | 0% | 
15 | NCC(=O)N1CCC[C@H]1C(=O)N[C@@H](CCCN=C(N)N)C(=O)N[C@@H](Cc1ccc([N+](=O)[O-])cc1)C(=O)O (stereo in doubt; 9) [listing 2 of 2 here] |  |  |  | 2% | 

From ChEMBL document CHEMBL1121800, “Fibrin Polymerization. 1. Alkylating peptide inhibitors of fibrin polymerization” (1981)
